Results taken from ChEMBL document CHEMBL2434946, “Synthesis of lipoic acid-peptide conjugates and their effect on collagen and melanogenesis” (Eur J Med Chem, 2013).
Calls of active or inactive are those of the source. The calls are words filed in the database; no cut-off is given here. Peptide text beside a SMILES is read from it.

Legend:
HDF [1] = experiment: Induction of collagen synthesis in HDF at 0.5 mM after 24 hrs by EIA; format: functional; conditions: Homo sapiens
In short: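 HDFs seeded at 5 × 10^4 cells and grown 24 h in DMEM with 10% FBS. Medium then switched to serum-free medium containing sample (0.5 mM) for 24 h. Type I procollagen in the supernatant measured by enzyme immunoassay kit; triplicate, mean ± SD.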

[2] = Inhibition of UV light-induced MMP-1 protein expression in HDF after 72 hrs UV light irradiation by ELISA; format: functional; conditions: for inhibition: Homo sapiens
In short: (§1)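 HDFs washed twice with PBS, then exposed to UVA at 6.3 J/cm2. MMP-1 protein in culture medium measured by ELISA 72 h after irradiation: anti-MMP-1 monoclonal 60 min at 37 °C, alkaline phosphatase-conjugated anti-mouse IgG 30 min, OD405. IC50 taken as the dose that lowers UV-induced MMP-1 by 50%; triplicate, mean ± SD.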

[3] = target: T1, Tyrosinase (Mus musculus) (UniProt P11344); experiment: Inhibition of tyrosinase in mouse B16F10 cells assessed as inhibition of melanin synthesis at 0.25 mM after 72 hrs by spectrophotometry relative to control; format: cell-based; conditions: B16-F10
T1 sequence (whole entry): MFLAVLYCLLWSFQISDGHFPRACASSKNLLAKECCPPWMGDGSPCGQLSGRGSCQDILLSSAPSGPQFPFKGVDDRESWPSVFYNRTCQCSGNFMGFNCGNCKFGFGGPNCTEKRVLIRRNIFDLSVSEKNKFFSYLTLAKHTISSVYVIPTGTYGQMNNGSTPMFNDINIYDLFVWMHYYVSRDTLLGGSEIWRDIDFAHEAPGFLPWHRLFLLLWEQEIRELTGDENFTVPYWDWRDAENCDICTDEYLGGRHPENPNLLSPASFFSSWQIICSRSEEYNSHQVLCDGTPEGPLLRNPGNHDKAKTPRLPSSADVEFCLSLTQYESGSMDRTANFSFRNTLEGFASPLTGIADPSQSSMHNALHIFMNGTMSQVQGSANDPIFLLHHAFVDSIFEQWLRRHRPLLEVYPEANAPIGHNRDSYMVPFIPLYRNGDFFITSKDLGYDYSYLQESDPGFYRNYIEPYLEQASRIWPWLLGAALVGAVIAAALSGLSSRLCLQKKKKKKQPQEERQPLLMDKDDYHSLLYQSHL
In short: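 B16F10 cells grown with α-MSH were treated with samples for 72 h, then counted, washed and pelleted. Pellets solubilized in 1 N NaOH plus phosphate buffer pH 6.8 containing 1% Triton X-100 and 2 mM PMSF. Melanin read at 405 nm against a synthetic melanin standard curve and expressed as percent of control; triplicate, mean ± SD.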

[4] = Induction of HDF proliferation at 5 mM after 48 hrs by MTT assay relative to control; format: functional, Homo sapiens
In short: (§2)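 Human dermal fibroblasts grown in DMEM with 10% FBS and 1% penicillin-streptomycin at 37 °C under 5% CO2. Treated 48 h at 0.5, 2.5 and 5 mM. MTT ([…]) added for 3 h at 37 °C, then absorbance read at 570 nm. Result expressed as percent viable cells versus untreated control; triplicate, mean ± SD.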

[5] = target: T2, Tyrosinase (Agaricus bisporus) (UniProt O42713); experiment: Inhibition of mushroom tyrosinase using L-DOPA as substrate at 2.5 mM preincubated for 10 to 15 mins prior to substrate addition by spectrophotometry
T2 sequence (whole entry): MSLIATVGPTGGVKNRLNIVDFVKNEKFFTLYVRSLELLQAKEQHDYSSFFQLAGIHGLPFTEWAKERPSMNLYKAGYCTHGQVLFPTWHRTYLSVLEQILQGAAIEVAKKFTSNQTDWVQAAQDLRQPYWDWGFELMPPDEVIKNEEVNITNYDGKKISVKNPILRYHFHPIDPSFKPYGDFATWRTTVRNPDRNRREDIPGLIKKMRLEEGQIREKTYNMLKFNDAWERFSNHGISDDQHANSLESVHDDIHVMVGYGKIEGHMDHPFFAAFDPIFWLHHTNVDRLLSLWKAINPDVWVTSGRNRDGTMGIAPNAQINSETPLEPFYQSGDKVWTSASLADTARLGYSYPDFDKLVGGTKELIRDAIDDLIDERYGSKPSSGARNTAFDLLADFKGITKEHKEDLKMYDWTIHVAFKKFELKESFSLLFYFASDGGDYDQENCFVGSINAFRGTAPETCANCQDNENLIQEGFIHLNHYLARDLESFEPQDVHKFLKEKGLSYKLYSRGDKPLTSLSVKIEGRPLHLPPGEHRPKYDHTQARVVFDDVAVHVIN
In short: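 Mushroom tyrosinase (625 U/mL solution) pre-incubated with sample in phosphate-buffered saline for 10–15 min at 25 °C. Reaction started with 0.03% L-DOPA, and dopachrome formation read at 475 nm. Result given as percent inhibition; triplicate, mean ± SD.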

[6] = Cytotoxicity against mouse B16F10 cells assessed as cell viability after 48 hrs by MTT assay; format: cell-based, B16-F10; conditions: read-out: MNCC
In short: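 B16F10 mouse melanoma cells grown in DMEM with 10% FBS, 1% penicillin-streptomycin and […] at 37 °C under 5% CO2. Exposed to samples 48 h at 37 °C, then MTT added for 3 h with A570 read-out. Reported value is the highest tested dose that caused no loss of viability.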

HDF [7] = experiment: Induction of HDF proliferation at 0.1 mM after 48 hrs by MTT assay relative to control; format: functional; conditions: Homo sapiens
[8] = Cytotoxicity against HDF at 0.5 to 5 mM after 48 hrs by MTT assay; conditions: human, 5000 µM; in short: as §2
[9] = Inhibition of UV light-induced MMP-1 protein expression in HDF at 0.5 mM after 72 hrs UV light irradiation by ELISA; format: functional; conditions: Homo sapiens; in short: as §1
[10] = Induction of HDF proliferation at 0.5 mM after 48 hrs by MTT assay relative to control; format: functional, Homo sapiens; in short: as §2
[11] = Solubility of the compound in water; format: physicochemical

Compound	Activity (HDF [1])	inhibition [2]	inhibition [3]	Activity [4]	inhibition [5]	MNTC at 48 h [6]	Activity (HDF [7])	Activity [8]	inhibition [9]	IC50 [2]	Activity [10]	solubility [11]
H-KTTKS-OH	Active	Dose-dependent effect	7.5%	13.4%	Active	5 mM	–	–	–	–	–	–
O=C(O)CCCCC1CCSS1 (stereo not drawn) [LIPOIC ACID, ALPHA]	–	–	–	–	Active	0.1 mM	inactive	Toxic	–	–	–	–
C[C@@H](O)[C@H](NC(=O)[C@H](CCCCN)NC(=O)CCCC[C@@H]1CCSS1)C(=O)N[C@H](C(=O)N[C@@H](CCCCN)C(=O)N[C@@H](CO)C(=O)O)[C@@H](C)O (HELM PEPTIDE1{[O=C(CCCC[C@@H]1CCSS1)[*:2]].K.T.T.K.S}$$$$V2.0)	Active	Dose-dependent effect	46.1%	–	60.2%	1 mM	–	–	49.5%	500 µM	24.5%	> 100 mg/mL
